Measurements as given in ChEMBL document CHEMBL1125344, “(Pyridylcyanomethyl)piperazines as orally active PAF antagonists” (J Med Chem, 1992).

What was measured:
[1] = target: Platelet-activating factor receptor (Mus musculus) (UniProt Q62035); test: Oral dose required to inhibit PAF-induced mortality (PAF-Antagonistic activity)in mice by 50%.; type: functional; settings: Mus sp.
Summary of the method: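 Male Swiss mice, 22-26 g, in groups of 10. Compound or saline given po (20 mL/kg) 60 min before C18-PAF 100 µg/kg plus propranolol 1 mg/kg by tail vein. ID50 from percent inhibition of mortality versus controls.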

[2] = target: Platelet-activating factor receptor (Rattus norvegicus) (UniProt P46002); test: Dose required to inhibit PAF-induced hypotension (PAF-Antagonistic activity) in normotensive rats by 50%.; type: functional
Summary of the method: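 Male Sprague-Dawley rats, 180-220 g, anesthetized with sodium pentobarbital ip. Carotid blood pressure recorded. Compound given iv in saline (1 mL/kg) via femoral vein 3 min before PAF 0.5 µg/kg iv; vehicle controls. ID50 by linear regression of one curve of at least four doses, each the mean % inhibition from two or more experiments.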

[3] = target: Platelet-activating factor receptor (Rattus norvegicus) (UniProt P46002); test: In vivo dose administered intravenously to inhibit PAF-induced hypotension (PAF-Antagonistic activity) in normotensive rats by 59%.; type: functional, organism-based
[4] = target: Platelet-activating factor receptor (Rattus norvegicus) (UniProt P46002); test: In vivo dose administered intravenously to inhibit PAF-induced hypotension (PAF-Antagonistic activity) in normotensive rats by 55%.; type: functional, organism-based

Sequence of Platelet-activating factor receptor (Rattus norvegicus) (P46002 whole entry): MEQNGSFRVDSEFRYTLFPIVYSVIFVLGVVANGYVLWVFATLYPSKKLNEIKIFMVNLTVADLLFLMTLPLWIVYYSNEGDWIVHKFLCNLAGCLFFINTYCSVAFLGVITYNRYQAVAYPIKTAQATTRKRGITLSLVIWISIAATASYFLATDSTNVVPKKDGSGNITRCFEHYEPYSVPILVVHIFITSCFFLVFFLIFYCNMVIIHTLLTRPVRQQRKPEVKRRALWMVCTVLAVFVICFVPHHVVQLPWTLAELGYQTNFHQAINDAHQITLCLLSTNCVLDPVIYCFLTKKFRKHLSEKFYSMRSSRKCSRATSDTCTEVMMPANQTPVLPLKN
Sequence of Platelet-activating factor receptor (Mus musculus) (Q62035 whole entry): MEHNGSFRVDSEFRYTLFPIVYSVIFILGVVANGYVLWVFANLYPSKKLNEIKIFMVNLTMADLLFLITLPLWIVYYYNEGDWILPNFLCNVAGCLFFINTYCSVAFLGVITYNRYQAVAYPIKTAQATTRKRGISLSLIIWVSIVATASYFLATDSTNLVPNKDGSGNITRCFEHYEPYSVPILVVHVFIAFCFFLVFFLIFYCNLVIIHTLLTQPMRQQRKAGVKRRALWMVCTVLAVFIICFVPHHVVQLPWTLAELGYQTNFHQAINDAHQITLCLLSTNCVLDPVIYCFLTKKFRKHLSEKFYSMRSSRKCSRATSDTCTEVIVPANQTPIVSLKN

Compound | ID50 [1] | ID50 [2] | ID50 [3] | ID50 [4]
N#CC(c1cccnc1)N1CCN(C(=O)CC(O)(c2ccccc2)c2ccccc2)CC1 (configuration not stated) | 4.7 mg/kg | 0.061 mg/kg | – | –
N#CC(c1cccnc1)N1CCN(C(=S)C(c2ccccc2)c2ccccc2)CC1 (configuration not stated) | > 50 mg/kg | 0.45 mg/kg | – | –
N#CC(c1cccnc1)N1CCN(C(=O)CCc2ccccc2)CC1 (configuration not stated) | 44 mg/kg | 1.2 mg/kg | – | –
N#CC(c1cccnc1)C1CCN(C(=O)CNC(c2ccccc2)c2ccccc2)CC1 (configuration not stated) | 2.6 mg/kg | 0.03 mg/kg | – | –
CC(c1ccccc1)N(C)CC(=O)N1CCN(C(C#N)c2cccnc2)CC1 (configuration not stated) | > 50 mg/kg | 0.77 mg/kg | – | –
Cn1cc(C(C#N)N2CCN(C(=O)CC(c3ccccc3)c3ccccc3)CC2)c2ccccc21 (configuration not stated) | – | > 5 mg/kg | – | –
COc1cc(C(=O)N2CCN(C(C#N)c3ccccn3)CC2)cc(OC)c1OC (configuration not stated) | – | > 5 mg/kg | – | –
N#CC(c1cccnc1)N1CCN(CC(=O)NCCC(c2ccccc2)c2ccccc2)CC1 (configuration not stated) | > 30 mg/kg | 3 mg/kg | – | –
N#CC(c1cccnc1)N1CCN(C(=O)CNc2ccccc2)CC1 (configuration not stated) | 28 mg/kg | 0.49 mg/kg | – | –
N#CC(c1cccc([N+](=O)[O-])c1)N1CCN(C(=O)CC(c2ccccc2)c2ccccc2)CC1 (configuration not stated) | > 30 mg/kg | > 5 mg/kg | – | –
CC(C)(C)C(=O)N1CCN(C(C#N)c2cccnc2)CC1 (configuration not stated) | – | > 5 mg/kg | – | –
N#CC(c1cccnc1)N1CCN(C(=O)CNC(c2ccccc2)c2ccccc2)CC1 (configuration not stated) | 5.9 mg/kg | 0.023 mg/kg | – | –
N#CC(c1cccnc1)N1CCN(C(=O)/C(=C/c2ccccc2)c2ccccc2)CC1 (configuration not stated) | > 20 mg/kg | 0.17 mg/kg | – | –
CN(CCCc1ccccc1)CC(=O)N1CCN(C(C#N)c2cccnc2)CC1 (configuration not stated) | – | > 5 mg/kg | – | –
COc1cc(C(=O)N2CCN(Cc3cccnc3)CC2)cc(OC)c1OC | > 100 mg/kg | > 5 mg/kg | – | –
N#CC(c1cccnc1)N1CCN(C(=O)CNCCCc2ccccc2)CC1 (configuration not stated) | 50 mg/kg | 1.3 mg/kg | – | –
N#CC(c1cccnc1)N1CCN(C(=O)Cc2c[nH]c3ccccc23)CC1 (configuration not stated) | > 50 mg/kg | 3.3 mg/kg | – | –
N#CC(c1cccnc1)N1CCN(C(=O)C=C(c2ccccc2)c2ccccc2)CC1 (configuration not stated) | 50 mg/kg | 0.049 mg/kg | – | –
N#CC(c1cccnc1)N1CCN(C(=O)CN(Cc2ccccc2)Cc2ccccc2)CC1 (configuration not stated) | > 10 mg/kg | 1.7 mg/kg | – | –
CCCCC(=O)N1CCN(C(C#N)c2cccnc2)CC1 (configuration not stated) | > 50 mg/kg | 4.3 mg/kg | – | –
N#CC(=C1CCN(C(=O)CC(c2ccccc2)c2ccccc2)CC1)c1cccnc1 | 30 mg/kg | 0.42 mg/kg | – | –

Compound | ID50 [1] | ID50 [2] | ID50 [3] | ID50 [4]
N#CC(c1cccnc1)N1CCN(C(=O)CNCC(c2ccccc2)c2ccccc2)CC1 (configuration not stated) | > 10 mg/kg | 0.36 mg/kg | – | –
N#CC(c1cccnc1)N1CCN(C(=O)C(Cc2ccccc2)c2ccccc2)CC1 (configuration not stated) | > 50 mg/kg | 0.12 mg/kg | – | –
N#CC(c1cccnc1)N1CCC(OC(=O)CC(c2ccccc2)c2ccccc2)CC1 (configuration not stated) | – | > 5 mg/kg | – | –
N#CC(c1ccncc1)N1CCN(C(=O)CNC(=O)C(c2ccccc2)c2ccccc2)CC1 (configuration not stated) | > 20 mg/kg | 0.47 mg/kg | – | –
N#CC(c1cccnc1)N1CCN(C(=O)CNCc2ccccc2)CC1 (configuration not stated) | 50 mg/kg | 0.8 mg/kg | – | –
N#CC(c1ccncc1)N1CCN(C(=O)CCNC(c2ccccc2)c2ccccc2)CC1 (configuration not stated) | 3.2 mg/kg | 0.037 mg/kg | – | –
N#CC(c1ccncc1)N1CCN(CCNC(c2ccccc2)c2ccccc2)CC1 (configuration not stated) | 29 mg/kg | – | 5 mg/kg | –
N#CC(c1cccnc1)N1CCN(C(=O)CCNC(c2ccccc2)c2ccccc2)CC1 (configuration not stated) | 5.4 mg/kg | 0.025 mg/kg | – | –
Cc1nnc2n1-c1sc(CCC(=O)N3CCOCC3)cc1C(c1ccccc1Cl)=NC2 | 0.97 mg/kg | 0.17 mg/kg | – | –
N#CC(c1cccnc1)N1CCN(C(=O)CNc2cccc3ccccc23)CC1 (configuration not stated) | – | 2.5 mg/kg | – | –
CC(C(=O)N1CCN(C(C#N)c2cccnc2)CC1)(c1ccccc1)c1ccccc1 (configuration not stated) | > 30 mg/kg | 0.14 mg/kg | – | –
N#CC(c1cccnc1)N1CCN(C(=O)/C=C/c2ccccc2)CC1 (configuration not stated) | 100 mg/kg | 0.24 mg/kg | – | –
N#Cc1cccc(C(C#N)N2CCN(C(=O)CC(c3ccccc3)c3ccccc3)CC2)c1 (configuration not stated) | > 30 mg/kg | > 5 mg/kg | – | –
N#CC(c1cccnc1)N1CCN(CCC(c2ccccc2)c2ccccc2)CC1 (configuration not stated) | 15 mg/kg | 3.1 mg/kg | – | –
N#CC(c1ccncc1)N1CCN(C(=O)CC(c2ccccc2)c2ccccc2)CC1 (configuration not stated) | 7.3 mg/kg | 0.041 mg/kg | – | –
N#CC(c1cccnc1)N1CCN(C(=O)C(Cc2ccccc2)Cc2ccccc2)CC1 (configuration not stated) | 100 mg/kg | 0.68 mg/kg | – | –
N#CC(c1cccnc1)N1CCN(C(=O)NC(c2ccccc2)c2ccccc2)CC1 (configuration not stated) | 30 mg/kg | 0.29 mg/kg | – | –
N#CC(c1cccnc1)N1CCN(C(=O)c2ccc3ccccc3c2)CC1 (configuration not stated) | – | – | – | 5 mg/kg
CC(C#N)(c1cccnc1)N1CCN(C(=O)C(c2ccccc2)c2ccccc2)CC1 (configuration not stated) | > 30 mg/kg | > 5 mg/kg | – | –
CC(NCC(=O)N1CCN(C(C#N)c2cccnc2)CC1)c1ccccc1 (configuration not stated) | 18 mg/kg | 0.39 mg/kg | – | –
N#CC(c1cccnc1)N1CCN(C(=O)C(CCc2ccccc2)c2ccccc2)CC1 (configuration not stated) | – | 0.73 mg/kg | – | –

Compound | ID50 [1] | ID50 [2] | ID50 [3] | ID50 [4]
O=C(C(c1ccccc1)c1ccccc1)N1CCN(Cc2cccnc2)CC1 | – | 2.7 mg/kg | – | –
CC(C(=O)N1CCN(C(C#N)c2cccnc2)CC1)c1ccccc1 (configuration not stated) | > 50 mg/kg | 0.26 mg/kg | – | –
N#CC(c1cccc(C(F)(F)F)c1)N1CCN(C(=O)CC(c2ccccc2)c2ccccc2)CC1 (configuration not stated) | > 30 mg/kg | > 5 mg/kg | – | –
O=C(c1cccnc1)N1CCN(C(=O)C(c2ccccc2)c2ccccc2)CC1 | – | > 5 mg/kg | – | –
CCCCCCCC(=O)N1CCN(C(C#N)c2cccnc2)CC1 (configuration not stated) | 100 mg/kg | 1.2 mg/kg | – | –
N#CC(c1cccnc1)N1CCN(C(=O)CNC(Cc2ccccc2)c2ccccc2)CC1 (configuration not stated) | > 10 mg/kg | 0.38 mg/kg | – | –
N#CC(c1cccnc1)N1CCN(C(=O)CNCCC(c2ccccc2)c2ccccc2)CC1 (configuration not stated) | 14 mg/kg | 0.21 mg/kg | – | –
O=C(CC(c1ccccc1)c1ccccc1)N1CCN(Cc2cccnc2)CC1 | 35 mg/kg | 0.48 mg/kg | – | –
COc1cc(CC(=O)N2CCN(C(C#N)c3cccnc3)CC2)cc(OC)c1OC (configuration not stated) | > 50 mg/kg | 2.5 mg/kg | – | –
CN(CC(=O)N1CCN(C(C#N)c2cccnc2)CC1)c1ccccc1 (configuration not stated) | – | 2.2 mg/kg | – | –
N#CC(CN1CCN(C(=O)C(c2ccccc2)c2ccccc2)CC1)c1cccnc1 (configuration not stated) | – | > 5 mg/kg | – | –
N#CC(c1cccnc1)N1CCN(CCNC(=O)CC(c2ccccc2)c2ccccc2)CC1 (configuration not stated) | – | 2.2 mg/kg | – | –
COc1cc(C(=O)N2CCN(C(=O)c3cc(OC)c(OC)c(OC)c3)CC2)cc(OC)c1OC | > 100 mg/kg | 4.7 mg/kg | – | –
N#CC1(Nc2cccnc2)CCN(C(=O)CNC(c2ccccc2)c2ccccc2)CC1 | 15 mg/kg | 0.096 mg/kg | – | –
N#CC1(Nc2cccnc2)CCN(C(=O)CC(c2ccccc2)c2ccccc2)CC1 | 12 mg/kg | 0.04 mg/kg | – | –
COc1cc(C(=O)N2CCN(C(=O)c3cccnc3)CC2)cc(OC)c1OC | > 100 mg/kg | > 5 mg/kg | – | –
N#CC(c1cccnc1)N1CCN(CCNC(=O)C(c2ccccc2)c2ccccc2)CC1 (configuration not stated) | 50 mg/kg | 0.29 mg/kg | – | –
N#CC(c1cccnc1)N1CCN(C(=O)CC(c2ccccc2)c2ccccc2)CC1 (configuration not stated) | 12 mg/kg | 0.013 mg/kg | – | –
COc1cc(C(=O)N2CCN(C(C#N)c3cccnc3)CC2)cc(OC)c1OC (configuration not stated) | > 100 mg/kg | 4.4 mg/kg | – | –
CN(CC(=O)N1CCN(C(C#N)c2cccnc2)CC1)C(c1ccccc1)c1ccccc1 (configuration not stated) | 4.6 mg/kg | 0.33 mg/kg | – | –
N#CC(c1cccnc1)N1CCN(C(=O)c2ccccc2)CC1 (configuration not stated) | – | > 5 mg/kg | – | –

Compound | ID50 [1] | ID50 [2] | ID50 [3] | ID50 [4]
O=C(CC(c1ccccc1)c1ccccc1)N1CCC(Nc2cccnc2)CC1 | – | 2.4 mg/kg | – | –
N#CC(c1cccnc1)N1CCN(C(=O)OCC(c2ccccc2)c2ccccc2)CC1 (configuration not stated) | > 30 mg/kg | 0.078 mg/kg | – | –
N#CC(c1cccnc1)C1CCN(C(=O)C(c2ccccc2)c2ccccc2)CC1 (configuration not stated) | 14 mg/kg | 0.023 mg/kg | – | –
Cn1ccc(C(C#N)N2CCN(C(=O)CC(c3ccccc3)c3ccccc3)CC2)c1 (configuration not stated) | – | 4.2 mg/kg | – | –
CC(c1cccnc1)N1CCN(C(=O)C(c2ccccc2)c2ccccc2)CC1 (configuration not stated) | 100 mg/kg | 3.6 mg/kg | – | –
N#CC(c1cccnc1)N1CCN(C(=O)C(c2ccccc2)c2ccccc2)CC1 (configuration not stated) | 12 mg/kg | 0.11 mg/kg | – | –
N#CC(c1ccncc1)N1CCN(C(=O)CC(O)(c2ccccc2)c2ccccc2)CC1 (configuration not stated) | 7.7 mg/kg | 0.061 mg/kg | – | –
COc1cc(CCC(=O)N2CCN(C(C#N)c3cccnc3)CC2)cc(OC)c1OC (configuration not stated) | 100 mg/kg | 2 mg/kg | – | –
O=C(C(c1ccccc1)c1ccccc1)N1CC[N+]([O-])(Cc2cccnc2)CC1 | – | > 5 mg/kg | – | –
N#CC(c1cccnc1)N1CCN(C(=O)CN(Cc2ccccc2)c2ccccc2)CC1 (configuration not stated) | > 30 mg/kg | 0.42 mg/kg | – | –
N#CC(c1cncs1)N1CCN(C(=O)CC(c2ccccc2)c2ccccc2)CC1 (configuration not stated) | 25 mg/kg | 0.75 mg/kg | – | –
CCCCCCCCCCCCCCCC(=O)N1CCN(C(C#N)c2cccnc2)CC1 (configuration not stated) | – | > 5 mg/kg | – | –
COc1cc(C(=O)N2CCN(C(=S)c3cccnc3)CC2)cc(OC)c1OC | 100 mg/kg | > 5 mg/kg | – | –
N#CC(c1cccnc1)N1CCN(C(=O)Cc2cccc3ccccc23)CC1 (configuration not stated) | > 50 mg/kg | 1.3 mg/kg | – | –
N#CC(c1cccc(Cl)c1)N1CCN(C(=O)CC(c2ccccc2)c2ccccc2)CC1 (configuration not stated) | > 30 mg/kg | > 5 mg/kg | – | –
NC(=O)C(c1cccnc1)N1CCN(C(=O)C(c2ccccc2)c2ccccc2)CC1 (configuration not stated) | – | > 5 mg/kg | – | –
COc1cc(CCC(=O)N2CCN(C(=O)c3cc(OC)c(OC)c(OC)c3)CC2)cc(OC)c1OC | – | > 5 mg/kg | – | –
N#CC(c1cccnc1)N1CCN(C(=O)Cc2ccccc2)CC1 (configuration not stated) | 50 mg/kg | 1.5 mg/kg | – | –
